Data as given in ChEMBL document CHEMBL1135657, “Novel dual inhibitors of AChE and MAO derived from hydroxy aminoindan and phenethylamine as potential treatment for Alzheimer's disease” (J Med Chem, 2002).

Key:
[1] = target: T1, Amine oxidase [flavin-containing] B (Rattus norvegicus, UniProt P19643); test: biochemical; assay type: tissue-based, Brain
T1 sequence (P19643 whole entry): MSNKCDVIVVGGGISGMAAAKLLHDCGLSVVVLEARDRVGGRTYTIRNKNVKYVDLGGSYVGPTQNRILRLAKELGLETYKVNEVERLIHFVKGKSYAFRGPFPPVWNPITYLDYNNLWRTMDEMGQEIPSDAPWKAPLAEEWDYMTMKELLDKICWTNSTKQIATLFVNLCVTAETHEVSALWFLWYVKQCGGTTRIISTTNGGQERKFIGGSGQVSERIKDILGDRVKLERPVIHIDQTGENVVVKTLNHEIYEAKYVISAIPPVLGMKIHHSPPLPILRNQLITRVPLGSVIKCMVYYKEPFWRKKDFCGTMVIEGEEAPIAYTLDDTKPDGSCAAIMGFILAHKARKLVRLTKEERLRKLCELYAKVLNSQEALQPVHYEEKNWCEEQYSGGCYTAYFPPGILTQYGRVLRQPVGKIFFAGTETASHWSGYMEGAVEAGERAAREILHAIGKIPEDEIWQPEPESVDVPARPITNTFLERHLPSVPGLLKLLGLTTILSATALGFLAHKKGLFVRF

[2] = target: T2, Amine oxidase [flavin-containing] A (Rattus norvegicus, UniProt P21396); test: In vitro inhibitory concentration against Monoamine oxidase A of rat brain homogenates; value ranges from 0.5-3.7; assay type: tissue-based
T2 sequence (P21396 whole entry): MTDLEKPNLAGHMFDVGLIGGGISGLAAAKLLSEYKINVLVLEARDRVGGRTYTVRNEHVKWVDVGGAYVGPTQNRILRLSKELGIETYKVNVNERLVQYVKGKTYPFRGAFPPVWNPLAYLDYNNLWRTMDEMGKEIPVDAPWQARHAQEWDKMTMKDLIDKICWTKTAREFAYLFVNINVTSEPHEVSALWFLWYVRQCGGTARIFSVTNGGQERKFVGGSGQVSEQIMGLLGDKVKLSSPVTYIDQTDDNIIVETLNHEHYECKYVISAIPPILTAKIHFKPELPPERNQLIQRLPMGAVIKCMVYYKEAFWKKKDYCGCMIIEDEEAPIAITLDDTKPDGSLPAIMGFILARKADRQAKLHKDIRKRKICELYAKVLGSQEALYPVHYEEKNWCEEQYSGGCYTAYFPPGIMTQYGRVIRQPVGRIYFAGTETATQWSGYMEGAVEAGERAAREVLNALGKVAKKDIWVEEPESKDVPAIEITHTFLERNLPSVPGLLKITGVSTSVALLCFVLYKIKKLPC

Acetylcholinesterase [3] = target: T3, Acetylcholinesterase (Homo sapiens, UniProt P22303); test: In vitro inhibitory concentration against purified Acetylcholinesterase of human erythrocytes; value ranges from 5.4-38.2
T3 sequence (P22303 whole entry): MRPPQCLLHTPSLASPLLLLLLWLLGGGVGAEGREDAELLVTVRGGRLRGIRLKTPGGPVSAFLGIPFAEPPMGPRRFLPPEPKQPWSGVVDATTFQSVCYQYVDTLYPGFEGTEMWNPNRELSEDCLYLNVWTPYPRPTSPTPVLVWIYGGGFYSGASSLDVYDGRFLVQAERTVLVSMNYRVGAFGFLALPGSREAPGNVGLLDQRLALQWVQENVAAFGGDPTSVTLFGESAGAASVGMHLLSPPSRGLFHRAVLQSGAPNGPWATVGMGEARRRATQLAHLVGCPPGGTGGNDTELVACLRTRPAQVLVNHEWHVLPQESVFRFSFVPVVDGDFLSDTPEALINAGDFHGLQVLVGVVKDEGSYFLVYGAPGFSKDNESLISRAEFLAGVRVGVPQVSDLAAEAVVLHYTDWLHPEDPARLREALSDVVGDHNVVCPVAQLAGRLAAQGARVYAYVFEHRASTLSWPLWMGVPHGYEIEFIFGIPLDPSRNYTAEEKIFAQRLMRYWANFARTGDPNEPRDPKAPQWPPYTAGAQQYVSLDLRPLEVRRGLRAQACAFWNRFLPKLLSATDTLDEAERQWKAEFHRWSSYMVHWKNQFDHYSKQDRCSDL

Butyrylcholinesterase [4] = target: T4, Butyrylcholinesterase (Equus caballus, UniProt Q9N1N9); test: In vitro inhibitory concentration against Butyrylcholinesterase of horse serum; value ranges from 1.89-4.67
T4 sequence (Q9N1N9 whole entry): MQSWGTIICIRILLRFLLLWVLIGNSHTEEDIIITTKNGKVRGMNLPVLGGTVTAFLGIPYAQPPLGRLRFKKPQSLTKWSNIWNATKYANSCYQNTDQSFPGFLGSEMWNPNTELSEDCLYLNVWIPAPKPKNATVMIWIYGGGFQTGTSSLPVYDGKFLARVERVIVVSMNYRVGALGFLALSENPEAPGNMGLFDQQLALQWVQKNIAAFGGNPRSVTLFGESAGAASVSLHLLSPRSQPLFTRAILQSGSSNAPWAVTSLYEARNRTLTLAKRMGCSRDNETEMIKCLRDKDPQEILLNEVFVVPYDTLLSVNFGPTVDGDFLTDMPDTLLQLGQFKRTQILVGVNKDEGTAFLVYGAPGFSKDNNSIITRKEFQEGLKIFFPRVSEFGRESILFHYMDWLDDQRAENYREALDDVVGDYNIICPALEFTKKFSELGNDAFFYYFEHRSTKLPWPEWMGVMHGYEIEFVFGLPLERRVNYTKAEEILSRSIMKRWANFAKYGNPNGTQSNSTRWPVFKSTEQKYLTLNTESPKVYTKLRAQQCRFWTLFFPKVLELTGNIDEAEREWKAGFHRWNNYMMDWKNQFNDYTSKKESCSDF
Method in brief: (§1)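 Ellman assay followed, with 200 µM butyrylthiocholine as substrate. Runs were in triplicate with four-point dose-response curves. IC50 and fiducial limits came from log concentration versus % inhibition.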

[5] = target: T2, Amine oxidase [flavin-containing] A; test: In vitro inhibitory concentration against Monoamine oxidase A of rat brain homogenates; value ranges from 13-17; assay type: tissue-based
[6] = target: T1, Amine oxidase [flavin-containing] B; test: In vitro inhibitory concentration against Monoamine oxidase B of rat brain homogenates; value ranges from 0.2-0.8; assay type: tissue-based
Acetylcholinesterase [7] = target: T3, Acetylcholinesterase; test: In vitro inhibitory concentration against purified Acetylcholinesterase of human erythrocytes; value ranges from 2.2-10.1
Butyrylcholinesterase [8] = target: T4, Butyrylcholinesterase; test: In vitro inhibitory concentration against Butyrylcholinesterase of horse serum; value ranges from 0.71-0.86
Method in brief: as §1

[9] = target: T1, Amine oxidase [flavin-containing] B; test: In vitro inhibitory concentration against Monoamine oxidase B of rat brain homogenates; assay type: tissue-based
[10] = target: T2, Amine oxidase [flavin-containing] A; test: In vitro inhibitory concentration against Monoamine oxidase A of rat brain homogenates; value ranges from 1.8-2.4; assay type: tissue-based
[11] = target: T2, Amine oxidase [flavin-containing] A; test: In vitro inhibitory concentration against Monoamine oxidase A of rat brain homogenates; value ranges from 0.005-0.012; assay type: tissue-based
Acetylcholinesterase [12] = target: T3, Acetylcholinesterase; test: In vitro inhibitory concentration against purified Acetylcholinesterase of human erythrocytes; value ranges from 0.18-0.44
[13] = target: T2, Amine oxidase [flavin-containing] A; test: In vitro inhibitory concentration against Monoamine oxidase A of rat brain homogenates; value ranges from 60-150; assay type: tissue-based
Acetylcholinesterase [14] = target: T3, Acetylcholinesterase; test: In vitro inhibitory concentration against purified Acetylcholinesterase of human erythrocytes; value ranges from 2.2-6.9
[15] = target: T1, Amine oxidase [flavin-containing] B; test: In vitro inhibitory concentration against Monoamine oxidase B of rat brain homogenates; value ranges from 0.18-0.30; assay type: tissue-based
Method in brief: (§2)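 Rat brain homogenate (in 0.3 M sucrose) as enzyme source; compounds diluted 10⁻²M to 10⁻⁹M in 0.05 M phosphate buffer with 0.15 μM clorgyline; preincubated 60 min at 37 °C, then 10 μM ¹⁴C-phenylethylamine added for 20 min more; stopped with citric acid; metabolites extracted into toluene/ethyl acetate, scintillation counted; activity as % of control, tranylcypromine blank.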

[16] = target: T2, Amine oxidase [flavin-containing] A; test: In vitro inhibitory concentration against Monoamine oxidase A of rat brain homogenates; value ranges from 14-24; assay type: tissue-based
[17] = target: T2, Amine oxidase [flavin-containing] A; test: In vitro inhibitory concentration against Monoamine oxidase A of rat brain homogenates; value ranges from 0.014-0.016; assay type: tissue-based
[18] = target: T1, Amine oxidase [flavin-containing] B; test: In vitro inhibitory concentration against Monoamine oxidase B of rat brain homogenates; value ranges from […]; assay type: tissue-based
Method in brief: as §2

[19] = target: T1, Amine oxidase [flavin-containing] B; test: In vitro inhibitory concentration against Monoamine oxidase B of rat brain homogenates; value ranges from 0.7-1.3; assay type: tissue-based
[20] = target: T2, Amine oxidase [flavin-containing] A; test: In vitro inhibitory concentration against Monoamine oxidase A of rat brain homogenates; value ranges from 0.5-1.6; assay type: tissue-based
[21] = target: T2, Amine oxidase [flavin-containing] A; test: In vitro inhibitory concentration against Monoamine oxidase A of rat brain homogenates; value ranges from 110-520; assay type: tissue-based
Acetylcholinesterase [22] = target: T3, Acetylcholinesterase; test: In vitro inhibitory concentration against purified Acetylcholinesterase of human erythrocytes; value ranges from 0.12-0.32
Acetylcholinesterase [23] = target: T3, Acetylcholinesterase; test: In vitro inhibitory concentration against purified Acetylcholinesterase of human erythrocytes; value ranges from 3.87-11.9
Butyrylcholinesterase [24] = target: T4, Butyrylcholinesterase; test: In vitro inhibitory concentration against Butyrylcholinesterase of horse serum; value ranges from […]
Method in brief: as §1

[25] = target: T2, Amine oxidase [flavin-containing] A; test: In vitro inhibitory concentration against Monoamine oxidase A of rat brain homogenates; assay type: tissue-based
Butyrylcholinesterase [26] = target: T4, Butyrylcholinesterase; test: In vitro inhibitory concentration against Butyrylcholinesterase of horse serum; value ranges from 1.63-2.45
Method in brief: as §1

[27] = target: T2, Amine oxidase [flavin-containing] A; test: In vitro inhibitory concentration against Monoamine oxidase A of rat brain homogenates; value ranges from 4.3-7.3; assay type: tissue-based
Acetylcholinesterase [28] = target: T3, Acetylcholinesterase; test: In vitro inhibitory concentration against purified Acetylcholinesterase of human erythrocytes; value ranges from […]-[…]
Acetylcholinesterase [29] = target: T3, Acetylcholinesterase; test: In vitro inhibitory concentration against purified Acetylcholinesterase of human erythrocytes; value ranges from 5.24-30.8
Butyrylcholinesterase [30] = target: T4, Butyrylcholinesterase; test: In vitro inhibitory concentration against Butyrylcholinesterase of horse serum; value ranges from 6.8-31.2
Method in brief: as §1

Acetylcholinesterase [31] = target: T3, Acetylcholinesterase; test: In vitro inhibitory concentration against purified Acetylcholinesterase of human erythrocytes; value ranges from 13.6-128
Butyrylcholinesterase [32] = target: T4, Butyrylcholinesterase; test: In vitro inhibitory concentration against Butyrylcholinesterase of horse serum; value ranges from 1.6-3.6
[33] = target: T2, Amine oxidase [flavin-containing] A; test: biochemical

C#CCN(C)CCc1cccc(O)c1
IC50 [1]: 6.4 µM | IC50 [2]: 1.3 µM

C#CCNC(C)Cc1cccc(OC(=O)N(C)CCCC)c1 (stereo not drawn)
IC50 (Acetylcholinesterase [3]): 12.2 µM | IC50 (Butyrylcholinesterase [4]): 2.75 µM | IC50 [5]: 15 µM | IC50 [6]: 0.4 µM

C#CCNC1CCc2ccc(OC(=O)N(C)C)cc2C1 (stereo not drawn)
IC50 (Acetylcholinesterase [7]): 4.1 µM | IC50 (Butyrylcholinesterase [8]): 0.77 µM | IC50 [9]: 1000 µM | IC50 [10]: 2 µM

C#CCN(C)C1CCc2c(O)cccc21 (stereo not drawn)
IC50 [11]: 0.008 µM

CN(C)C(=O)Oc1cccc(CCN)c1
IC50 (Acetylcholinesterase [12]): 0.23 µM | IC50 [9]: > 1000 µM | IC50 [13]: 95 µM

C#CCNC(C)Cc1cccc(OC(=O)N(C)C2CCCCC2)c1 (stereo not drawn)
IC50 (Acetylcholinesterase [14]): 3.6 µM | IC50 [15]: 0.23 µM | IC50 [16]: 18 µM

C#CCN(C)C1CCc2ccc(O)cc21 (stereo not drawn)
IC50 [17]: 0.015 µM | IC50 [18]: 0.03 µM

C#CCNC1CCc2c(O)cccc21 (stereo not drawn)
IC50 [19]: 0.9 µM | IC50 [20]: 0.9 µM

CCCN(C)C(=O)Oc1cccc(CCN)c1
IC50 [9]: > 1000 µM | IC50 [21]: 240 µM

CN(C)CCc1cccc(OC(=O)N(C)C)c1
IC50 (Acetylcholinesterase [22]): 0.16 µM | IC50 [9]: > 1000 µM

CCN(C)C(=O)Oc1ccc2c(c1)C(N)CCC2 (stereo not drawn)
IC50 (Acetylcholinesterase [23]): 6.22 µM | IC50 (Butyrylcholinesterase [24]): 5.41 µM | IC50 [25]: 1000 µM

CCN(C)C(=O)Oc1ccc2c(c1)[C@H](N)CC2
IC50 (Butyrylcholinesterase [26]): 1.96 µM | IC50 [9]: > 1000 µM | IC50 [27]: 5.6 µM | IC50 (Acetylcholinesterase [28]): 6.14 µM

C#CCN[C@@H]1CCc2ccc(OC(=O)N(C)CCC)cc21
IC50 (Acetylcholinesterase [29]): 10.8 µM | IC50 (Butyrylcholinesterase [30]): 14.9 µM

C#CCN[C@H]1CCc2ccc(OC(=O)N(C)CC)cc21
IC50 (Acetylcholinesterase [31]): 34.9 µM | IC50 (Butyrylcholinesterase [32]): 2.2 µM | IC50 [9]: > 1000 µM | IC50 [33]: 550 µM
